The subject of series [1] is Human T-lymphotropic virus 2. Briefly: Binding affinity to HTLV-2 FSS RNA up to 3 uM by surface plasmon resonance analysis.
Series [2] in a line: Binding affinity to FSS DNA (unknown origin) after 10 mins by fluorescence titration analysis. The gist of the method: (§1)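 Solution fluorescence titration in 20 mM HEPES, 150 mM NaCl. Compound at 1 μM, titrated with unlabeled HIV-1 FSS RNA (10 μM stock), FSS DNA or yeast tRNA (40 μM stocks). 10 min equilibration after each addition. Quenching of benzo[g]quinoline fluorescence read in triplicate 1 min apart, corrected for dilution; KD from saturable quenching. Error is SD.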

A short description of series [3]: Binding affinity to HIV-1 FSS RNA after 10 mins by fluorescence titration analysis. On the set-up: species or system Human immunodeficiency virus 1. The procedure, abridged: as §1
Series [4] in a line: Binding affinity to yeast tRNA after 10 mins by fluorescence titration analysis. On the set-up: species or system Saccharomyces cerevisiae. The procedure, abridged: as §1
The test system of series [5] is HEK293FT. Briefly: Binding affinity to HIV-1 FSS RNA transfected in HEK293FT cells after 36 hrs by Renilla/firefly luciferase reporter gene assay. It counts as cell-based. The note with it: Human immunodeficiency virus 1. The procedure, abridged:
(§2)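 HEK293FT cells (1.5 × 10^4/well) transiently transfected with pDualHIV(−1) or in-frame pDualHIV(0) Rluc–FSS–Fluc plasmid (0.2 μg). Compound (0–50 μM) added 5 h later, in triplicate, for 36 h at 37 °C. Fluc/Rluc ratio from lysate, expressed relative to untreated transfected cells (100%). Error is SEM.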

A short description of series [6]: Binding affinity to HIV-1 FSS RNA in 20 mM HEPES buffer assessed as dissociation rate by surface plasmon resonance analysis in presence of 150 mM NaCl, 5 mM MgCl2 and 0.005 % tween-20. On the set-up: species or system Human immunodeficiency virus 1. The procedure, abridged: (§3)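 SPR with HIV-1 FSS RNA captured on low-density (~300 RU) and high-density (~1200 RU) chips. Compound flowed at 50 μL/min in 20 mM HEPES, 150 mM NaCl, 5 mM MgCl2, 0.005% Tween-20. 0.5 or 1 M NaCl regeneration as needed. Each concentration injected at least twice. Kinetic constants and KD from individual fits of reference-subtracted sensorgrams.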
For orientation: Surface plasmon resonance follows binding to a sensor surface in real time, without labels.

In series [7] the test system is HEK293FT. The experiment in a line: Binding affinity to HIV-1 FSS RNA transfected in HEK293FT cells at 50 uM after 36 hrs by Renilla/firefly luciferase reporter gene assay. Conditions: Human immunodeficiency virus 1. It counts as cell-based. The procedure, abridged: as §2
For orientation: In a reporter assay the amount or activity of a reporter protein is the signal.

Series [8] has as its system Human immunodeficiency virus 1. The experiment in a line: Antiviral activity against HIV-1 NL4-3 infected in TZM-bl cells after 24 hrs.
Series [9] is described as follows: Binding affinity to HIV-1 FSS RNA in HBS buffer at pH 7.4 by surface plasmon resonance analysis. On the set-up: species or system Human immunodeficiency virus 1. The gist of the method:
(§4)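 RNA captured on SPR chips at low (~300 RU) and high (~1200 RU) density, each measured once. Compound flowed in HBS (0.01 M HEPES, 0.150 M NaCl, pH 7.4) at 60 μL/min over at least five concentrations, each injected at least twice. A 20 s 0.5 or 1 M NaCl pulse regenerated the chip where needed. Reference-subtracted, blank-corrected sensorgrams (association plus dissociation) were globally fit to 1:1 Langmuir; error is standard error of the fit.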

For series [10], the system named is Human immunodeficiency virus 1. The experiment in a line: Increase in HIV-1 NL4-3 reverse transcriptase p66/51 level at 10 to 40 uM by Western blotting analysis. It counts as functional, organism-based. The gist of the method: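 Pseudotyped virions from compound-treated producer cells, equal loads by p24 ELISA, pelleted through 20% sucrose at 100,000g. Western blot for RT and p24. Densitometry of nonsaturated bands gave p160/(p66+p51) and total RT/p24 ratios.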
For orientation: A western blot detects proteins with antibodies after separation by electrophoresis.

Series [11] has as its system Human immunodeficiency virus 1. The experiment in a line: Antiviral activity against HIV-1 NL4-3 assessed as reduction in viral infectivity in human TZM-bl cells after 48 hrs by firefly luciferase reporter gene assay. The series is classed as functional, organism-based. The note with it: Human immunodeficiency virus 1, NL4-3, TZM-bl. The procedure, abridged:
(§5)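 Single-round infectivity of VSV-G pseudotyped HIV-1 (pDHIV3-GFP, NL4-3 genes minus nef/env) made in transfected HEK293T producer cells. Compounds added to producers 4 h post-transfection; virions harvested at 24 h, filtered, normalized by p24 ELISA. TZM-bl cells (10,000/well) infected with 500 pg p24/well in triplicate for 48 h; LTR-driven firefly luciferase luminescence read. EC50 derived from concentration series.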

Series [12] in a line: Cellular uptake in cytoplasm of HEK293FT cells at 50 uM measured for 12 hrs by fluorescence microscopy. It counts as ADME, cell-based. The note with it: human.
For series [13], the system named is Human immunodeficiency virus 1. The experiment in a line: Antiviral activity against HIV-1 NL4-3 assessed as reduction in viral production […] after 24 hrs by fluorescence microscopy. The series is classed as functional, organism-based. The procedure, abridged:
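HEK293T producer cells transfected with GFP-marked pseudotyped HIV-1 vector plus VSV-G and treated with compound 4 h after transfection. Proviral GFP expression imaged by fluorescence microscopy 24 h after treatment, before virions were harvested.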

The nature of series [14]: Cellular uptake in nucleus of HEK293FT cells at 50 uM measured for 12 hrs by fluorescence microscopy. It counts as ADME, cell-based. Conditions: human.
Series [15] in a line: (§6) Binding affinity to HIV-1 FSS RNA in HBS buffer at pH 7.4 assessed as dissociation rate by surface plasmon resonance analysis. Also on record: species or system Human immunodeficiency virus 1. The gist of the method:
as §4

Series [16] relates to Human immunodeficiency virus 1. Briefly: Antiviral activity against HIV-1 NL4-3 assessed as reduction in viral infectivity in human TZM-bl cells at 20 uM after 48 hrs by firefly luciferase reporter gene assay. On the set-up: scale not given: the % may be the effect or the level left. The series is classed as functional. The gist of the method:
as §5

The nature of series [17]: Binding affinity to HIV-1 FSS RNA in 20 mM HEPES buffer by surface plasmon resonance analysis in presence of 150 mM NaCl, 5 mM MgCl2 and 0.005 % tween-20. On the set-up: species or system Human immunodeficiency virus 1. The procedure, abridged:
as §3

The test system of series [18] is HEK293FT. The experiment in a line: Binding affinity to HTLV-2 FSS RNA transfected in HEK293FT cells at 1 to 50 uM after 36 hrs by Renilla/firefly luciferase reporter gene assay. It counts as cell-based. The note with it: Human T-lymphotropic virus 2. The gist of the method: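 HEK293FT cells transiently transfected with pDualHTLV-2(−1) (Fluc made only via −1 frameshift at the HTLV-2 site) and treated 5 h later with compound (0–50 μM) in triplicate for 36 h at 37 °C. Fluc/Rluc ratio from lysate, relative to untreated transfected cells. Error is SEM.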

Series [19] in a line: Cytotoxicity against HEK293FT cells assessed as cell viability at <60 uM after 24 hrs by WST-1 assay. The series is classed as cell-based. Conditions: human. The gist of the method: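 HEK293FT cells at 80% confluence in DMEM/10% FBS exposed to compound (up to 0.5 mM) or a water control, in triplicate, for 24 h at 37 °C. WST-1 reagent then added for 2 h. Absorbance at 450 minus 690 nm, blank-corrected, plotted against concentration. Error is SD of three measurements.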

Series [20] in a line: Selectivity ratio of KD for FSS DNA (unknown origin) to KD for HIV-1 FSS RNA. The gist of the method:
(§7)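 Ratios of fluorescence-titration KD values (20 mM HEPES, 150 mM NaCl; compound 1 μM): KD for FSS DNA or total yeast tRNA divided by KD for HIV-1 FSS RNA.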

Series [21] in a line: Selectivity ratio of KD for yeast tRNA to KD for HIV-1 FSS RNA. The gist of the method:
as §7

The test system of series [22] is Human immunodeficiency virus 1. The experiment in a line: Binding affinity to HIV-1 FSS RNA in HBS buffer at pH 7.4 assessed as association rate by surface plasmon resonance analysis. The gist of the method:
as §4

For series [23], the system named is Human immunodeficiency virus 1. The experiment in a line: Binding affinity to HIV-1 FSS RNA in 20 mM HEPES buffer assessed as association rate by surface plasmon resonance analysis in presence of 150 mM NaCl, 5 mM MgCl2 and 0.005 % tween-20. The procedure, abridged: as §3
The subject of series [24] is Human immunodeficiency virus 1. Briefly: Antiviral activity against HIV-1 NL4-3 assessed as reduction in viral infectivity in human TZM-bl cells at 40 uM after 48 hrs by firefly luciferase reporter gene assay. It counts as functional. Also on record: scale not given: the % may be the effect or the level left.
In series [25] the test system is Human immunodeficiency virus 1. The description is as §6. The gist of the method: as §4

SMILES strings stand for the structures. Activity calls are given as the source filed them. The calls are words filed in the database; no cut-off is given here.

In the case of `CCc1nc2cc3ccccc3cc2cc1C(=O)N[C@@H](C/C=C\C[C@H](NC(=O)c1cc2cc3ccccc3cc2nc1CC)C(=O)N1CCC[C@H]1C(=O)N[C@@H](Cc1ccccc1)C(=O)NCCCN)C(=O)N1CCC[C@H]1C(=O)N[C@@H](Cc1ccccc1)C(=O)NCCCN`, the outcome (in [1]; with HEK293FT [18]) was inactive. In addition, the Kd in series [2] stood at 0.265 µM; in series [3] it was 0.066 µM; in series [4] it was 0.334 µM; in series [6], 1.35 ×10⁻³ /s; in series [9] (read-out: Kd), 0.102 µM; in [17] it was 0.071 µM. The Activity entry in the series on HEK293FT [5] is “Dose-dependent effect”; in the series with HEK293FT [7] it was more than 50%; in [13] it was “Dose-dependent effect”; in series [16], more than 90%; in [19], “Non-toxic”. Also, the result in series [8] and in [10] was Active. Further, in series [11], the EC50 came out at 3.9 µM. The Drug uptake entry in series [12] and in [14] was “Active” throughout. In addition, in [15], the “Dissociation rate constant (koff)” value is 4.11 ×10⁻³ /s. For the same compound, the Ratio in series [20] is 4; in [21], 5. For the same compound, the Ka in series [22] was determined as 4.25 ×10⁴ /M/s; in [23], 2.17 ×10⁴ /M/s.

For `CCc1nc2cc3ccccc3cc2cc1C(=O)N[C@@H](C/C=C/C[C@H](NC(=O)c1cc2cc3ccccc3cc2nc1CC)C(=O)N1CCC[C@H]1C(=O)N[C@@H](Cc1ccccc1)C(=O)NCCCN)C(=O)N1CCC[C@H]1C(=O)N[C@@H](Cc1ccccc1)C(=O)NCCCN`, the outcome (in [1]; in the series on HEK293FT [18]) was inactive. The Kd was determined as 0.118 µM in [2]; 0.101 µM in [3]; 0.217 µM in [4]; 3.46 ×10⁻³ /s in series [6]; 0.089 µM in series [9] (read-out: Kd); 0.096 µM in series [17]. For the same compound, the Activity in series [24] was more than 90%; in the series on HEK293FT [5] it was “Dose-dependent effect”; in the series with HEK293FT [7], more than 50%; in [13], “Dose-dependent effect”; in series [19], “Non-toxic”. In addition, the result in series [8] and in series [10] was Active. In addition, in series [11], the EC50 turned out to be 25.6 µM. In addition, the Drug uptake entry in series [12] and in [14] was “Active” in each case. In addition, in [15], the “Dissociation rate constant (koff)” value is 3.75 ×10⁻³ /s. Moreover, in [21], the Ratio turned out to be 2.14. Besides, the Ka was 3.99 ×10⁴ /M/s in series [22] and 3.68 ×10⁴ /M/s in series [23].

Consider `C=CC[C@H](NC(=O)c1cc2cc3ccccc3cc2nc1CC)C(=O)N1CCC[C@H]1C(=O)N[C@@H](Cc1ccccc1)C(=O)NCCCN`, for which the outcome in series [1] was inactive. The results for the Kd in [3] and in series [9] (read-out: Kd) were 0.409 µM and 19.5 µM, respectively. For the same compound, in series [15], the “Dissociation rate constant (koff)” value turned out to be 2.25 ×10⁻² /s. The Ka in series [22] was 1.16 ×10³ /M/s.

For `CCc1nc2cc3ccccc3cc2cc1C(=O)N[C@@H](C/C=C/C[C@H](N)C(=O)N1CCC[C@H]1C(=O)N[C@@H](Cc1ccccc1)C(=O)NCCCN)C(=O)N1CCC[C@H]1C(=O)N[C@@H](Cc1ccccc1)C(=O)NCCCN`, in [1], the outcome was inactive. The Kd in series [9] (read-out: Kd) stood at 20.7 µM. Also, the “Dissociation rate constant (koff)” value in [15] is on record as 1.63 ×10⁻¹ /s. For the same compound, the Ka in [22] stood at 7.71 ×10³ /M/s.

Regarding `CC(C)(C)NC(=O)[C@@H]1CN(Cc2cccnc2)CCN1C[C@@H](O)C[C@@H](Cc1ccccc1)C(=O)N[C@H]1c2ccccc2C[C@H]1O` [INDINAVIR], in [11], the EC50 worked out at 0.0148 µM.

Take `NCCCNC(=O)[C@H](Cc1ccccc1)NC(=O)[C@@H]1CCCN1C(=O)[C@@H](N)C/C=C/C[C@H](N)C(=O)N1CCC[C@H]1C(=O)N[C@@H](Cc1ccccc1)C(=O)NCCCN`: the outcome (in series [1]; in the series on HEK293FT [5]; in the series on HEK293FT [7]; in [25]; in series [22]) was inactive. Also, in [24], the result was Active. Further, the Kd result in [9] is “Not Active”.

The EC50 is the concentration needed to bring the measured effect to its halfway point.
